# Sampled rows, rich in hits. Any-hit rate of the full collection: about 2.5%.
# MC4R antag cAMP = blocks human MC4R cAMP signaling | P32245 | MC4R-expressing cells, MTII-stimulated cAMP, LANCE TR-FRET | inhibition, % at 6.5 µM | 360,000 compounds, 0.48% hits;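 active = inhibition above its plate's cutoff, the mean of tested wells on that plate plus 3 SD, cut at about 29% in these data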;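 note: 0% = Melanotan II alone and 100% = Melanotan II plus saturating MCL0020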
#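 Test system: U2OS cells stably expressing human melanocortin 4 receptor (MC4R); also added: Melanotan II challenge; compound: 6.5 µM single dose; timing: 30-min compound preincubation, 1-h Melanotan II challenge, 1-h detection, room temperature; signal: Eu-cAMP/anti-cAMP TR-FRET, emission 671 nm; repeats: one well per compound, no replicates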
# Granule exo inh = blocks lytic granule exocytosis; inhibition, % at 10 µM; AID 651702; TALL-104 LAMP-1 surface exposure, flow cytometry; cells stimulated with thapsigargin and PMA; 360,000 compounds, 0.66% hits;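 active = inhibition above about 55%, limit read from the data; inconclusive = no clear call, values can overlap the other calls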
# HGIII-sPLA2 inh = Blocks human group III sPLA2 activity | Q9NZ20 | QFRET BODIPY PC-A2 liposome hydrolysis, fluorescence | inhibition, % at 12.2 µM | 370,000 compounds, 0.56% hits;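 active = inhibition above mean plus 3 SD of compounds lying within the high and low control bounds, cut at about 19% in these data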;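 note: 0% = median of test compound wells and 100% = no enzyme DMSO wells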
# Bfl-1 A1 inh = inhibitors of the anti-apoptotic protein A1, read as caspase activation; 330,000 compounds, 0.066% hits; MEF A1-2A-BIM cells, Caspase-Glo 3/7 luminescence, 3 h; percent of clofoctol response, vehicle zero; caspase activation, % (no concentration beside the values); AID 2462;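 active = over half of replicate activation scores above 10%, or exactly half above 10 with the replicate mean above 10; inconclusive = replicate mean below 10 yet half the replicates above 10; inactive = over half of replicates below 10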
# NTR1 agonist = NTR1 (human) agonism; NTR1-U2OS beta-arrestin-GFP spot imaging, agonist mode; activation, % at 20 µM; 330,000 compounds, 0.17% hits; AID 493036;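 active = activation at or above 40% of the spot to cytoplasm intensity ratio, with at least 20 cells analyzed; inconclusive = wells under 20 cells, flagged as cytotoxic or low count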;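 note: 0% = DMSO without peptide and 100% = 100 nM NTR1 peptide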
# Target sequence (P30989 whole entry, looked up): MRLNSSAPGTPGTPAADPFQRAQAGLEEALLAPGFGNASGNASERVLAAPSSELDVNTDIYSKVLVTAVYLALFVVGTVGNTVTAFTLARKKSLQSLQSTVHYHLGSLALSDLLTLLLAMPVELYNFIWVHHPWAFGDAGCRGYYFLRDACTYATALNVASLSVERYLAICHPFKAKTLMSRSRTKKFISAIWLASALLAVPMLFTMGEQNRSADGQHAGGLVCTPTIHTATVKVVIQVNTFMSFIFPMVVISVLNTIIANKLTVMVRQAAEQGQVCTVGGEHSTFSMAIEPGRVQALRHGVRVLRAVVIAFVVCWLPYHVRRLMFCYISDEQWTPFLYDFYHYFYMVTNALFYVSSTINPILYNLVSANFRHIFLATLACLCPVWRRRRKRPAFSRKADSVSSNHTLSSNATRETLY
# MC4R ag barr = human MC4R agonism via beta-arrestin; P32245; U2OS MC4R beta-arrestin complementation, luminescence; percent of melanotan II response, DMSO zero; activation, % at 8.9 µM; 360,000 compounds, 0.98% hits; AID 540308;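 active = activation above a per-plate cutoff, the mean activation of sample wells on that plate plus 3 SD, cut at about 8% in these data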
# An asterisk follows results filed as active; ? = inconclusive; nt = no result given.
SMILES,MC4R antag cAMP,Granule exo inh,HGIII-sPLA2 inh,Bfl-1 A1 inh,NTR1 agonist,MC4R ag barr
CCOC(=O)c1c(C)oc2c1c(CN1CCN(C(=O)OCC)CC1)c(O)c1ccccc12,-1,6,-3,20*,24,-1
O=C(O)c1ccc(NC2=C/C(=N/S(=O)(=O)c3ccccc3)c3ccccc3C2=O)cc1,-16,58*,-3,nt,2,-3
O=C(Nc1ccc2oc(-c3ccc4ccccc4c3)nc2c1)c1ccc2c(c1)OCCO2,18,3,-3,0,4,8.6*
Cc1cccc2cc(COC(=O)c3ccccc3)c(=O)[nH]c12,5,-1,5,0,4,6
CCOC(=O)[C@]12CCCCC/C=C\1N(CCc1ccc(Cl)cc1)C(=O)[C@H]2CC(=O)NCc1ccc(C)o1,nt,nt,-6,nt,nt,nt
CC(C)(C)c1ccc(C(O)c2ncc(-c3ccccc3F)[nH]2)cc1 (stereo not given),0,4,-10,nt,nt,8.2*
CN1CCc2nc3sc(C(=O)C45CC6CC(CC(C6)C4)C5)c(N)c3cc2C1,0,-1,9,0,2,12*
Cc1ccc(NC(=O)CN(C)C(=O)Cc2ccc(Cl)c(Cl)c2)cc1,5,-11,-12,0,3,-1
CCn1c(CCCOc2ccc(Cl)cc2Cl)nnc1SCC(=O)Nc1cccc(F)c1,6,0,4,0,7,9.8*
CC(=O)c1cccc(NC(=S)NC(=O)c2ccc(Br)cc2)c1,8,-2,18,-1,9,8.5*
COc1ccccc1CC(=O)Nc1ccc(Cl)cc1C(=O)O,25,5,-4,1,-2,1
CN(C)CCOc1ccc(C(C)(C)c2ccccc2)cc1,17,-5,7,0,0,-1
CCN(CC)c1ccc(NC(=O)CSc2nc(C3CC3)nc3ccccc23)cc1C,-16,-7,3,0,1,8.9*
N=C1S/C(=C\c2ccc(-c3cccc(Cl)c3)o2)C(=O)N1c1nccs1,13,73*,7,-1,nt,-4
Cc1ccccc1OCC(=O)NC(=S)Nc1ccc(Br)c(C)n1,7,2,-1,0,0,0
COc1cccc(C(CC2=CCCCC2)NC(=O)C(F)(F)F)c1 (stereo not given),nt,nt,-5,nt,nt,nt
CCOc1ccc(Cl)cc1CNCCCSc1ncccn1,-3,-3,-5,-1,-1,-1
Cc1cc(C)cc(OCC(=O)OC/C(O)=C(\C#N)c2nc3ccccc3[nH]2)c1,-5,-6,-12,0,1,14*
O=C(C[C@H]1C/C=C\C[C@@H](Cc2ccc(F)cc2)C(=O)O[C@@H](c2ccccc2)CNC1=O)N[C@@H](CO)Cc1ccccc1,-2,-5,-6,0,3,0
C/C(CCc1oc2ccccc2c1-c1ccc(C)o1)=N/O,-2,74*,-35,0,4,1
Cc1ccccc1C(=O)Nc1nc(SCc2ccc(Cl)cc2)n[nH]1,-9,1,3,?,6,8.7*
CCOC(=O)c1c(C)n(OCc2ccccc2)c2ccc3nonc3c12,1,5,-16,0,6,8.8*
O=C(OCc1ccc(Br)cc1)c1cnc(Cl)c(Cl)c1,33*,61*,2,1,14,-2
Cc1ccc2nc3sc(C(=O)N4CCN(C)CC4)cc3cc2c1,nt,nt,4,nt,nt,nt
CCN(CC)CCOC(=O)c1ccc(NC(=O)c2cn(-c3ccccc3)nc2-c2cccs2)cc1,0,90*,-44,nt,38,1
SMILES,MC4R antag cAMP,Granule exo inh,HGIII-sPLA2 inh,Bfl-1 A1 inh,NTR1 agonist,MC4R ag barr
COC(=O)c1sc(C(C)(C)C)cc1CS(=O)(=O)c1ccc(Cl)cc1,10,-5,-5,0,0,1
C=CCCC1CN(CC=C)S(=O)(=O)c2c(F)cccc2O1 (stereo not given),nt,nt,-2,nt,nt,nt
COc1cc(C(=O)OCC(=O)NCc2ccc(F)cc2)ccc1OCC(C)C,-8,2,3,-1,2,8.3*
C=CCN1C(=O)[C@@H](CC(=O)N2CCCC2)[C@]2(C(=O)OC)CCCCC=C12,nt,nt,2,nt,nt,nt
CN1CCN(c2nc(-c3ccccc3)c3cc(Cl)ccc3n2)CC1,9,2,4,1,7,-1
CCN1C/C(=C/c2cccc([N+](=O)[O-])c2)C(=O)/C(=C/c2cccc([N+](=O)[O-])c2)C1,4,64*,-1,3,nt,0
CCOC(=O)c1c(C)oc2c1c(CN1CCN(CCO)CC1)c(O)c1ccccc12,-9,7,-6,nt,nt,4
C=C(C)C(=O)Nc1cccc(C2=NOC3(C2)C[C@@H](C(N)=O)N(C(=O)c2cc([N+](=O)[O-])cc([N+](=O)[O-])c2)C3)c1 (stereo not given in full),5,64*,-4,0,-3,-1
CCOC(=O)N1CCN(c2ncnc3c2[nH]c2ccc(F)cc23)CC1,12,2,8,0,3,-2
O=S(=O)(Nc1ccc(N=Nc2ccccc2)cc1)c1ccccc1,0,12,-60,1,3,8.3*
O=C(/C=C/c1ccc(OCCCF)cc1)NCc1ccc(Cl)c(Cl)c1,9,10,-9,0,2,8.9*
CCN1CCN(c2ccc(S(=O)(=O)N3CCCCC3)cc2NC(=O)/C=C/c2cc(OC)ccc2OC)CC1,9,60*,-9,-1,2,-3
CCCSc1nnc(-c2ccco2)n1C,nt,nt,1,nt,nt,nt
CCCCNc1cccc2c1S(=O)(=O)N[C@H](C)CO2,nt,nt,5,nt,nt,nt
CCOC(=O)N1CCC(NC(=O)Cn2cc3c(n2)CCC(C)C3)CC1 (stereo not given),7,-4,4,0,0,0
C[C@@H](CN1CCC[C@H]1CN1C(N)=NC[C@@H]1Cc1ccccc1)N1C[C@@H](Cc2ccccc2)N(CCc2ccc(Cl)c(Cl)c2)C1=N,33*,-2,nt,0,-1,2
Nc1ccc2c(c1)C/C(=C/c1ccco1)C2=O,-3,0,22*,-1,-1,-2
CC(=NNC(=O)c1ccncc1)c1ccc2ccccc2c1O,6,15,20*,nt,nt,-1
Cc1cc(NC(=O)c2ccc(Cl)cc2)c(C)cc1O,0,4,0,-2,-1,-1
CCc1c(-c2cccc(OC)c2)ncn1CCc1ccccc1OC,nt,nt,-5,nt,nt,nt
CCOC(=O)C1(Cc2ccccc2)CCCN(CCO)C1 (stereo not given),7,54,-9,0,0,-3
O=C(NCC(c1cccs1)N1CCOCC1)c1ccc([N+](=O)[O-])cc1 (stereo not given),6,0,4,-1,2,-1
O=C(CCc1ccc(O)cc1)c1c(O)cc(O)cc1O,7,-1,1,-2,-1,1
CCOC(=O)c1ccc(N2C(=O)C=C(N3CCOCC3)C2=O)cc1,-6,-11,-24,0,-2,0
CCN1CCN(c2ccc(S(=O)(=O)N3CCCCC3)cc2NC(=O)Cc2ccc(Cl)c(Cl)c2)CC1,0,56*,nt,-1,9,4

# Screening data (PubChem BioAssay)
